Test results published in ChEMBL document CHEMBL1144220, “Screening helix-threading peptides for RNA binding using a thiazole orange displacement assay” (Bioorg Med Chem, 2008).
pKd: −log10 of the molar value. Square brackets hold non-standard residues; d marks the D form. Peptide text beside a SMILES is read from it. * marks the point of attachment. X1 = C=CCc1ccc(-c2cc(Nc3ccc(CN)cc3)c3cccc(C(=O)*)c3n2)cc1; X2 = C=CCc1ccc(-c2cc(Nc3ccccc3)c3cccc(C(=O)*)c3n2)cc1; AllylGly = C=CC[C@H](N)C(=O)O; Dap = NC[C@H](N)C(=O)O

Key:
[1] = Displacement of thiazole orange from RNA A by fluorescent intercalator displacement assay
Procedure, shortened: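 Pre-formed complex of RNA A (100 nM) with thiazole orange (50 nM), in 50 mM Bis-Tris·HCl pH 7.0, 100 mM NaCl, 10 mM MgCl2, 15 min. Added to a peptide titration and held ~15 min at 25 °C. Fluorescence read at ex 485 / em 535 nm, minus dye-only background. […] Three independent runs, mean ± SD.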

RNA A (synthetic) = assay: Binding affinity to RNA A by quantitative ribonuclease V1 footprinting assay

Row | Compound | pKd [1] | Binding affinity (RNA A (synthetic)) [µM] | Activity [1] [%]
1 | CC(C)C[C@@H]1NC(=O)[C@H](CCCNC(=N)N)NC(=O)c2cccc3c(Nc4ccccc4)cc(nc23)-c2ccc(cc2)C/C=C/C[C@@H](C(N)=O)NC(=O)[C@H](CC(N)=O)NC1=O | 5.21 | – | –
2 | NCCCC[C@H]1NC(=O)CNC(=O)[C@H](CN)NC(=O)c2cccc3c(Nc4ccc(CN)cc4)cc(nc23)-c2ccc(cc2)C/C=C/C[C@@H](C(N)=O)NC1=O | 6.22 | 0.27 | 96
3 | N=C(N)NCCC[C@@H]1NC(=O)c2cccc3c(Nc4ccccc4)cc(nc23)-c2ccc(cc2)C/C=C/C[C@@H](C(N)=O)NC(=O)[C@@H](CC(N)=O)NC(=O)[C@@H](CC(N)=O)NC1=O | 4.87 | – | –
4 | NC[C@@H]1O[C@H](O[C@H]2[C@@H](O)[C@H](O[C@H]3[C@@H](O)[C@H](N)C[C@H](N)[C@H]3O[C@H]3O[C@H](CN)[C@@H](O)[C@H](O)[C@H]3N)O[C@@H]2CO)[C@H](N)[C@@H](O)[C@@H]1O | < 4.22 | – | –
5 | C=CCc1ccc(-c2cc(Nc3ccccc3)c3cccc(C(=O)N[C@@H](CCCNC(=N)N)C(=O)N[C@H](CC(C)C)C(=O)N[C@H](CC(C)C)C(=O)N[C@@H](CC=C)C(N)=O)c3n2)cc1 | < 4.52 | – | –
6 | NCCCC[C@H]1NC(=O)[C@H](Cc2ccccc2)NC(=O)[C@H](CN)NC(=O)c2cccc3c(Nc4ccc(CN)cc4)cc(nc23)-c2ccc(cc2)C/C=C/C[C@@H](C(N)=O)NC1=O | 5.57 | 2.3 | –
7 | NCCCC[C@@H]1NC(=O)[C@H](CN)NC(=O)c2cccc3c(Nc4ccc(CN)cc4)cc(nc23)-c2ccc(cc2)C/C=C/C[C@@H](C(N)=O)NC(=O)CNC1=O | 6.66 | 0.05 | –
8 | C=CCc1ccc(-c2cc(Nc3ccc(CN)cc3)c3cccc(C(=O)N[C@@H](CN)C(=O)N[C@@H](CCCCN)C(=O)NCC(=O)N[C@@H](CC=C)C(N)=O)c3n2)cc1 (X1-[Dap]KG[AllylGly]-NH2) | 6.15 | 0.33 | –
9 | C=CCc1ccc(-c2cc(Nc3ccccc3)c3cccc(C(=O)N[C@@H](CCCNC(=N)N)C(=O)N[C@@H](CC(C)C)C(=O)N[C@@H](CC(C)C)C(=O)N[C@@H](CC=C)C(N)=O)c3n2)cc1 | < 4.52 | – | –
10 | CC(C)[C@H](NC(=O)[C@H](CO)NC(=O)CCCN)C(=O)NCc1ccc(Nc2ccnc3c(C(=O)N[C@@H](CCCNC(=N)N)C(N)=O)cccc23)cc1 | 4.88 | 3.3 | –
11 | NC[C@H]1O[C@H](O[C@H]2[C@H](O)[C@@H](O[C@H]3O[C@H](CO)[C@@H](O)[C@H](N)[C@H]3O)[C@H](N)C[C@@H]2N)[C@H](O)[C@@H](O)[C@@H]1O [KANAMYCIN] | < 4.00 | – | –
12 | NCCCC[C@H]1NC(=O)[C@@H](Cc2ccccc2)NC(=O)[C@H](CN)NC(=O)c2cccc3c(Nc4ccc(CN)cc4)cc(nc23)-c2ccc(cc2)C/C=C/C[C@@H](C(N)=O)NC1=O | 5.36 | 8.6 | –
13 | C=CCc1ccc(-c2cc(Nc3ccccc3)c3cccc(C(=O)N[C@@H](CCCNC(=N)N)C(=O)N[C@@H](CC(N)=O)C(=O)N[C@@H](CC(N)=O)C(=O)N[C@@H](CC=C)C(N)=O)c3n2)cc1 (X2-RNN[AllylGly]-NH2) | 4.85 | – | –

Continued, values first:

Row | pKd [1] | Binding affinity (RNA A (synthetic)) [µM] | Activity [1] [%] | Compound
14 | 5.00 | – | – | CC(C)C[C@H]1NC(=O)[C@H](CCCNC(=N)N)NC(=O)c2cccc3c(Nc4ccccc4)cc(nc23)-c2ccc(cc2)C/C=C/C[C@@H](C(N)=O)NC(=O)[C@@H](CC(C)C)NC1=O
15 | 4.72 | – | – | CC(C)C[C@@H]1NC(=O)[C@H](CC(N)=O)NC(=O)[C@H](CCCNC(=N)N)NC(=O)c2cccc3c(Nc4ccccc4)cc(nc23)-c2ccc(cc2)C/C=C/C[C@@H](C(N)=O)NC1=O
16 | 6.46 | – | – | N=C(N)NCCC[C@@H]1NC(=O)c2cccc3c(Nc4ccccc4)cc(nc23)-c2ccc(cc2)C/C=C/C[C@@H](C(N)=O)NC(=O)CNC(=O)[C@H](CCCCN)NC1=O
17 | < 4.52 | – | – | CC(C)C[C@@H]1NC(=O)[C@H](CC(C)C)NC(=O)[C@H](CCCNC(=N)N)NC(=O)c2cccc3c(Nc4ccccc4)cc(nc23)-c2ccc(cc2)C/C=C/C[C@@H](C(N)=O)NC1=O
18 | 5.85 | – | – | N=C(N)NCCC[C@@H]1NC(=O)c2cccc3c(Nc4ccccc4)cc(nc23)-c2ccc(cc2)C/C=C/C[C@@H](C(N)=O)NC(=O)[C@H](CC(N)=O)NC(=O)[C@H](CC(N)=O)NC1=O
19 | 5.41 | – | – | N=C(N)NCCC[C@@H]1NC(=O)c2cccc3c(Nc4ccccc4)cc(nc23)-c2ccc(cc2)C/C=C/C[C@@H](C(N)=O)NC(=O)CNC1=O
20 | 5.44 | – | – | N=C(N)NCCC[C@@H]1NC(=O)c2cccc3c(Nc4ccccc4)cc(nc23)-c2ccc(cc2)C/C=C/C[C@@H](C(N)=O)NC1=O
